Among the data in ChEMBL document CHEMBL1154208, “Antispasmodic effects and structure-activity relationships of labdane diterpenoids from Marrubium globosum ssp. libanoticum” (2009) are inhibition values, retold here.

Molecules are shown by their SMILES. Activity calls are given as the source filed them. No cut-off for these calls is given here.

One test concerns Ileum. Put plainly: Antispasmodic activity in mouse distal ileum assessed as inhibition of acetylcholine-induced contractions after 20 mins. Format: functional, tissue-based.
Settings: not given
An outline of the steps: (§1)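 Isolated mouse ileum segments. Contractions evoked by acetylcholine (10^-6 M) at 20 min intervals; after at least three stable control contractions, responses repeated with noncumulative increasing compound concentrations added 20 min before the stimulus, after tissue washing. Mean ± SEM of 6-8 experiments; concentration-response curves fitted by nonlinear regression.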
Take `CCO[C@@H]1O[C@@H]2O[C@]3(CC[C@]2(O)[C@H]1O)[C@H](C)C[C@H]1OC(=O)[C@@]2(C)CCC[C@@]3(C)[C@@H]12` (relative stereo): the inhibition entry is “Dose-dependent effect”.

In another test the test system is Ileum. Put plainly: Antispasmodic activity in mouse distal ileum assessed as inhibition of acetylcholine-induced contractions at 100 ug/ml after 20 mins. Format: functional.
Settings: not given
In outline: as §1
Take `C[C@@H]1C[C@H]2OC(=O)[C@@]3(C)CCC[C@@](C)([C@@H]23)[C@@]1(O)CCCC(=O)O`: the inhibition entry is “Active”. As for `C[C@@H]1C[C@H]2OC(=O)[C@@]3(C)CCC[C@@](C)([C@@H]23)[C@@]12CC[C@]1(CO[C@H](O)C1)O2`, the inhibition entry was “Active”. For the molecule `C[C@@H]1C[C@@H](O)[C@H]2C(C)(C)CCC[C@]2(C)[C@@]1(O)CCC1=CC(=O)OC1`, the inhibition result was “inactive”.

On to `C[C@@H]1C[C@H]2OC(=O)[C@@]3(C)CCC[C@@](C)([C@@H]23)[C@@]12CC[C@@]1(CO[C@@H](O)C1)O2`, for which the inhibition result was “inactive”. Consider `C[C@@H]1C[C@H]2OC(=O)[C@@]3(C)CCC[C@@](C)([C@@H]23)[C@@]12CC[C@@]1(COC(=O)C1)O2`, for which the inhibition result was “Active”. On to `C[C@@H]1C[C@H]2OC(=O)[C@@]3(C)CCC[C@@](C)([C@@H]23)[C@@]1(O)CCC1=CC(=O)OC1`, for which the inhibition entry was “inactive”.

Turning to `C[C@@H]1C[C@H]2OC(=O)[C@@]3(C)CCC[C@@](C)([C@@H]23)[C@@]12CC[C@@]1(CO[C@H](O)C1)O2`, the inhibition result is “inactive”. `C[C@@H]1C[C@H]2OC(=O)[C@@]3(C)CCC[C@@](C)([C@@H]23)[C@@]12CC[C@]1(COC(=O)C1)O2`: the inhibition entry was “Active”. Consider `C[C@@H]1C[C@H]2OC(=O)[C@@]3(C)CCC[C@@](C)([C@@H]23)[C@@]12CC[C@]1(CO[C@@H](O)C1)O2`, for which the inhibition result is “Active”.

The same test, now with this note: read-out: INH.
In the case of `C[C@@H]1C[C@H]2OC(=O)[C@@]3(C)CCC[C@@](C)([C@@H]23)[C@@]12CCCC(=O)O2` [MARRULACTONE], the inhibition at 100 µg/mL is less than 50%. As for `C[C@@H]1C[C@H]2OC(=O)[C@@]3(C)CCC[C@@](C)([C@@H]23)[C@@]12CCC(=O)O2`, the inhibition at 100 µg/mL was less than 50%.
